7 molecules from PubChem BioAssay can be followed below.

Activity calls are given as the source filed them.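 How the source made its calls, unless noted: active means inhibition at or above 50% relative to wild type and mutant plate controls; inactive means inhibition below 50%.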

A short description of experiment [1]: inhibitors of TNFa-induced NFkB p65 translocation, primary screen, imaging, HUVEC, MLSMR starter and 10KST1 sets (AID 438;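 active means inhibition above 20% together with a positive visual image hit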;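 further: compound added about 3h40 before a 20 min TNFalpha stimulation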;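 on inhibition: signal is the nuclear over cytoplasmic p65 intensity ratio per well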). To be noted: HUVEC TNFa-induced p65 nuclear translocation; cell count: measured here: nuclei count (cytotoxicity indicator), at 2.08 µM; inhibition: at 2 µM, stronger effect = higher value, 0% TNFa-plus-vehicle, 100% no-TNFa wells.
Experiment [2] can be described thus: endothelial E-selectin expression blockers – imaging, HUVEC, immunofluorescence, MLSMR starter and 10KST1 sets, primary screen (AID 487;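 active means visually confirmed hit in the image check and inhibition above 20%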;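 on inhibition: signal is fraction of cell area covered by stained E-selectin grains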;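 on nuclei count: 100% = median nuclei count of all wells on the same plate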). To be noted: HUVEC TNFalpha-induced E-selectin immunofluorescence imaging, at 2 µM; inhibition: stronger effect = higher value; nuclei count: measured here: cell number, toxicity.
Experiment [3] is described as follows: Primary imaging screen for DUSP6 inhibitors that restore phospho-Erk in transfected HeLa cells, chemical complementation (AID 609;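 active means compounds giving at least 50% inhibition in the cell-based MKP-3 phosphatase rescue imaging test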;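 on inhibition: phospho-Erk level distribution per well compared with pooled transfected vehicle control wells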). To be noted: HeLa MKP-3 transfected, phospho-Erk imaging KS statistic, at 10 µM, cells stimulated with TPA for 15 min.
Experiment [4] concerns the target Dual specificity protein phosphatase 6 (Homo sapiens) (UniProt Q16828). The description is as above. The note with it: HeLa MKP-3 transfected, phospho-Erk imaging KS statistic; at 10 µM; stronger effect = higher value; cells stimulated with TPA for 15 min.
Experiment [5] addresses Voltage-gated potassium channel subunit beta-2 (Rattus norvegicus) (UniProt P62483). As to the kind of experiment: inhibitors of rat Kvbeta2 reductase activity – biochemical, NADPH fluorescence, primary screen (AID 622;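 active means fluorescence slope higher than the sample average by over 3 SD, cut at about -0.22 in these data, passing the limit was not always enough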;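 further: slope of raw intensity against log time taken from 70 to 1610 s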). The note with it: recombinant KvBeta, 4-cyanobenzaldehyde reduction, at 10 µM, stronger effect = higher value.
Experiment [6] has the same target. As to the kind of experiment: enhancers of rat Kvbeta2 NADPH turnover – biochemical, NADPH fluorescence, primary screen (AID 623;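 active means NADPH fluorescence slope more negative than the mean of all samples by about 3 SD, 99.7% confidence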;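 further: fluorescence intensity change per second fitted from 20 to 320 s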). To be noted: Recombinant KvBeta, NADPH fluorescence decrease slope, 10 min; at 10 µM; stronger effect = lower value.
For experiment [7], the target named is Muscarinic acetylcholine receptor M4 (Homo sapiens) (UniProt P08173). The experiment can be described thus: M4-linked GIRK flux change, two-sided – cell-based, HEK293 M4/GIRK, thallium flux, BTC-AM, M4 allosteric agonist project, primary screen (AID 625;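 active means fluorescence slope after compound addition differing from the mean of all tested samples at 99.7% confidence, mostly higher but some lower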;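 further: thallium influx through GIRK channels coupled to M4 in HEK293 cells with BTC-AM dye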). To be noted: at 10 µM, actives lie on both sides. Summed up:
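assay system = HEK293 cells with M4 receptor and GIRK channels | medium = pH 7.3 thallium assay buffer | doses = 10 µM final, single point | timing = cells overnight at 37 °C, BTC-AM loading 1 h, reads 2 min total | signal = BTC-AM fluorescence, 1 Hz kinetic reads | read-out = post-addition slope, 15–24 s, of baseline-normalized fluorescence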

Experiment [8] can be described thus: inhibitors of larval lipid processing in zebrafish, primary screen, whole organism, PED6 fluorescence, gall bladder and intestine (AID 686;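 active means a full or partial loss of lipid-probe fluorescence in the fish gall bladder, intestine or both, judged by eye; inactive means no fluorescence loss, or compound toxic to the fish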;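 further: larvae 5 to 7 days old with five fish per well; signal comes from phospholipase A2 cleavage of quenched PED6 carried via bile; overnight exposure to compound and PED6 before scoring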). The note with it: Zebrafish larvae PED6 lipid processing, fluorescence scoring; screened at 20 µM (by protocol). In outline: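 Also added: quenched phospholipase substrate PED6, 100 nM final, ingested by larvae; System: zebrafish larvae, 5-7 d; Quantity: 5 larvae per well; Compound: 20 µM single dose; Schedule: overnight compound and PED6 incubation; Read-out: visual per-well fluorescence inhibition score; Measured by: By-eye fluorescence microscopy; Medium: E3.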

The nature of experiment [9]: loss of swimming-algae plug formation – whole organism, Chlamydomonas reinhardtii, WT vs cilia-less mutant, absorbance, 96-well, primary screen (AID 463189).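 Further: 0% = wild type cc124 cells in DMSO and 100% = ciliumless bld1 mutant cells.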 The note with it: Chlamydomonas reinhardtii gravitaxis, OD600 absorbance, 2 days; at 10 µM; stronger effect = higher value.
Setting [10] is: measured here: cell density z-score.
Where [11] appears, read: measured here: nuclear c-Myc green intensity z-score.
The mark [12] stands for this setting: measured here: nuclear pErk red intensity z-score, stronger effect = higher value.

Muscarinic acetylcholine receptor M4 (Homo sapiens), sequence (P08173 whole entry, looked up): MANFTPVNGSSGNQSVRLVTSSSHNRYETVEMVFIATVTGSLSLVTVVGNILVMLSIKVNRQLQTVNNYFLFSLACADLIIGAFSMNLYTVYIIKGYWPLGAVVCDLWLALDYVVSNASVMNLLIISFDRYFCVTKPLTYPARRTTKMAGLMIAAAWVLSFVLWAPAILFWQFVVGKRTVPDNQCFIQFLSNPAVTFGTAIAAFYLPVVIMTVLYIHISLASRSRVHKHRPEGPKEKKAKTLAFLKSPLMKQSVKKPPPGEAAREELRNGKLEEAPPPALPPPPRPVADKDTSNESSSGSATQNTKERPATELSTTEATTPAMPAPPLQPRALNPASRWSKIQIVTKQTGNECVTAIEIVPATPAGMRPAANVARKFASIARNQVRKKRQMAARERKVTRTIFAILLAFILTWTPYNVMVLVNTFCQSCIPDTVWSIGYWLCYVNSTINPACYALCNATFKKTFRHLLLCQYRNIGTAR
Dual specificity protein phosphatase 6 (Homo sapiens), sequence (Q16828 whole entry, looked up): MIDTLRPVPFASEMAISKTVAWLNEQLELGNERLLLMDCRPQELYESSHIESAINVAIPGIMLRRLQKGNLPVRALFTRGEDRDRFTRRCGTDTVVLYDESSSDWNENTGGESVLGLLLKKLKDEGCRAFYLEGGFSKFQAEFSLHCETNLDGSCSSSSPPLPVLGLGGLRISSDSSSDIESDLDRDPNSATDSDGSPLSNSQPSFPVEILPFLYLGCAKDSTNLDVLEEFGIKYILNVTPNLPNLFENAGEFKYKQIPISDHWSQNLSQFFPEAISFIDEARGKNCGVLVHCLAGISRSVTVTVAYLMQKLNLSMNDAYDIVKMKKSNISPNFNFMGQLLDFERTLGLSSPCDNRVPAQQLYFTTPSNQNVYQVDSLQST
Voltage-gated potassium channel subunit beta-2 (Rattus norvegicus), sequence (P62483 whole entry, looked up): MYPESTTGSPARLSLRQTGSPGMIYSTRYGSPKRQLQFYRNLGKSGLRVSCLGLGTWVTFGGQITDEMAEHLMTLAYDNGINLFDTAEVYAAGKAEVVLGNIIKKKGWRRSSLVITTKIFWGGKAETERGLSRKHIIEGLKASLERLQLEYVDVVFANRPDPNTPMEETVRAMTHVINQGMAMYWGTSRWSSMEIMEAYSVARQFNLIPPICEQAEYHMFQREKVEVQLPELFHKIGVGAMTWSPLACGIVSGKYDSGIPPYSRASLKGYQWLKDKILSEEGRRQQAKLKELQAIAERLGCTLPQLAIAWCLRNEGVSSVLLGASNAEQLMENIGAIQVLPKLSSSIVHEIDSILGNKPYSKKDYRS

For orientation: inhibition means the change of the read-out against control, counted positive when it falls. With `COc1ccc(Nc2nnc(C)c3ccccc23)cc1C(N)=O`, the cell count in experiment [1] turned out to be 616. Also, the inhibition was -2.5% (inactive) in [1], -91.7% (inactive) in [2], 3.49% (inactive) in [4] and -4.27% (inactive) in [9]. The molecule further displayed a nuclei count in [2] of 152%. Further, the z-score in experiment [3] (setting [10]) was -0.473; in experiment [3] (setting [11]), 0.976; in [3] (setting [12]) it was -0.605. Also, the figures for the fluorescence slope in [5] and in [7] were -0.459 (inactive) and 0.00456 (inactive), respectively. For the same molecule, the NADPH fluorescence slope in [6] is -0.000141 (inactive). Moreover, the call in experiment [8] was inactive.
Consider `CC(NC(=O)Nc1cccnc1)(C(F)(F)F)C(F)(F)F`, for which the cell count in [1] is 706. Besides, the inhibition in experiment [1] was -5.1% (inactive); in experiment [2] it was -177% (inactive); in [4], 7.93% (inactive); in [9], 0.542% (inactive). Also, the nuclei count in experiment [2] is 184%. For the same molecule, the z-score in experiment [3] (setting [10]) is 0.533; in experiment [3] (setting [11]), -0.524; in experiment [3] (setting [12]) it was 0.0759. In addition, the fluorescence slope in experiment [5] was -0.454 (inactive); in [7], 0.00556 (inactive). Further, in experiment [6], the NADPH fluorescence slope was -0.000301 (inactive). The result in experiment [8] was inactive.
In the case of `CC1(C)Cc2c(c(N3CCOCC3)nc3sc4c(NCc5ccco5)nnnc4c23)CS1`, the cell count in experiment [1] stood at 504. The inhibition in [1] was -8.4% (inactive); in experiment [2], -6.5% (inactive); in experiment [4], 19.8% (inactive); in [9] it was 15.9% (inactive). In experiment [2], the nuclei count was 116%. In addition, the z-score in [3] (setting [10]) is 1.05; in experiment [3] (setting [11]), -0.977; in experiment [3] (setting [12]), 0.343. The figures for the fluorescence slope in experiment [5] and in experiment [7] were -0.419 (inactive) and 0.00933 (inactive), respectively. The NADPH fluorescence slope in experiment [6] was -5e-06 (inactive). For the same molecule, the call in [8] was inactive.
In the case of `CCC(=NC(CC)CO)C1=C(O)CC(C)(C)CC1=O` (stereo unspecified), the cell count in experiment [1] stood at 686. Further, the inhibition was -11.6% (inactive) in [1], -103% (inactive) in experiment [2], -13.3% (inactive) in experiment [4] and -0.04% (inactive) in [9]. Besides, the nuclei count in [2] came to 171%. Moreover, the z-score in experiment [3] (setting [10]) is 0.537; in [3] (setting [11]), -0.145; in experiment [3] (setting [12]), 1.26. In addition, the fluorescence slope was -0.519 (inactive) in experiment [5] and 0.00583 (inactive) in [7]. The NADPH fluorescence slope in experiment [6] is -8.5e-05 (inactive). For the same molecule, in [8], the molecule was called inactive.
Regarding `O=C(NCc1ccccn1)c1ccc(=O)oc1`, in experiment [1], the cell count was 758. In addition, the inhibition is 8.2% (inactive) in experiment [1], -1.5% (inactive) in experiment [2], -3.95% (inactive) in experiment [4] and 17.3% (inactive) in [9]. The same molecule displayed a nuclei count in experiment [2] of 151%. Further, the results for the z-score in experiment [3] (setting [10]), in experiment [3] (setting [11]) and in experiment [3] (setting [12]) were 0.015, 0.178 and -0.703, respectively. Also, the fluorescence slope in [5] was -0.48 (inactive); in experiment [7], 0.00585 (inactive). In addition, in experiment [6], the NADPH fluorescence slope is -4.4e-05 (inactive). Further, the result in experiment [8] was inactive.
In the case of `CCOC(=O)c1c(C)n(C)c2ccc(OC)c(NC(=O)CN3CCC4(CC3)OCCO4)c12`, in experiment [1], the cell count came out at 690. The inhibition in experiment [1] is -4.9% (inactive); in experiment [2], -157% (inactive); in [4], -10.1% (inactive); in experiment [9] it was -0.554% (inactive). The same molecule returned a nuclei count in experiment [2] of 178%. The values for the z-score in experiment [3] (setting [10]), in experiment [3] (setting [11]) and in experiment [3] (setting [12]) were 0.288, 0.471 and 0.00411, respectively. The figures for the fluorescence slope in experiment [5] and in experiment [7] were -0.44 (inactive) and 0.00438 (inactive), respectively. Moreover, the NADPH fluorescence slope in experiment [6] is -4.5e-05 (inactive). For the same molecule, in experiment [8], the result was inactive.
For the molecule `CCCCOC(=O)CSC1=C(C#N)C(c2ccc3c(c2)OCO3)CC(=O)N1` (stereo unspecified), in experiment [1], the cell count amounted to 650. The inhibition in [1] was -12.5% (inactive); in experiment [2], -163% (inactive); in experiment [4] it was 8.31% (inactive); in experiment [9] it was 4.75% (inactive). In experiment [2], this molecule came in with a nuclei count of 155%. The z-score in experiment [3] (setting [10]) is 1.99; in experiment [3] (setting [11]), 0.113; in [3] (setting [12]), -0.175. Also, the fluorescence slope is -0.5 (inactive) in experiment [5] and 0.00598 (inactive) in [7]. For the same molecule, in [6], the NADPH fluorescence slope is -8.3e-05 (inactive). Moreover, the molecule was called inactive in experiment [8].
